From ChEMBL document CHEMBL1152226 (Bioorg Med Chem, 2008)

Assays:
[1] = target: Inosine-5'-monophosphate dehydrogenase 1 (Homo sapiens, UniProt P20839); test: Inhibition of human IMPDH1
In short: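 Run in duplicate with IMPDH type 1 (100 nM; line 2) or type 2 (30 nM; line 3) in 50 mM Tris pH 8.0, 100 mM KCl, 1 mM DTT, with IMP and NAD substrates. Inhibitors were added from DMSO to 1% final. At 25 °C, NADH formation was followed at 340 nm. Ki(app) came from fitting steady-state velocities versus inhibitor concentration to the Morrison equation.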

[2] = target: Inosine-5'-monophosphate dehydrogenase 2 (Homo sapiens, UniProt P12268); test: Inhibition of human IMPDH2
K562 = test: Antiproliferative activity against human K562 cells after 72 hrs by MTS assay; type: functional, cell-based
[3] = Selectivity ratio of IC50 for human K562 cells to Ki for human IMPDH2; type: ADME, cell-based

Chain of Inosine-5'-monophosphate dehydrogenase 1 (P20839 whole entry): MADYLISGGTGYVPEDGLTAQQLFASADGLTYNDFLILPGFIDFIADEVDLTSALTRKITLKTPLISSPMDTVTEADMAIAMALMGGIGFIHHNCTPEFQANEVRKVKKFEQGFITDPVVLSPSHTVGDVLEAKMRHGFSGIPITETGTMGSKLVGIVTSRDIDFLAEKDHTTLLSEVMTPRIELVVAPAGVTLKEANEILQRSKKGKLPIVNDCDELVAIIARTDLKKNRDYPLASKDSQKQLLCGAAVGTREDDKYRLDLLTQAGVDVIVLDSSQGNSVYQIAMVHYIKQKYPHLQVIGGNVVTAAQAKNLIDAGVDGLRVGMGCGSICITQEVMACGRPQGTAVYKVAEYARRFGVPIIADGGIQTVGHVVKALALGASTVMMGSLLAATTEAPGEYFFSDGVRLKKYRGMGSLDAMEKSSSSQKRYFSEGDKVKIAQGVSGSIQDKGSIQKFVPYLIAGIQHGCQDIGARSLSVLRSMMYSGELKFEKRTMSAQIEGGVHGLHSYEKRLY

Ki [1] [µM] | Ki [2] [µM] | IC50 (K562; Homo sapiens, K562, 72 h) [µM] | IC50 (K562; k562) [µM] | SMILES | Ratio [3]
16 | 4.3 | 56 | – | COc1cc(OC)c(-c2cnco2)cc1C/C=C(\C)CCC(=O)O (stereo in doubt; 3) | 10
10.3 | 2.3 | – | 88 | COc1cc(OC)c(-c2cnco2)cc1C/C=C(\C)CCC(=O)O (stereo in doubt; 3-E) | –

More lines, now with the values behind:

SMILES | Ki [1] [µM] | Ki [2] [µM] | IC50 (K562; Homo sapiens, K562, 72 h) [µM] | IC50 (K562; k562) [µM] | Ratio [3]
COc1cc(C/C=C(\C)CCC(=O)O)ccc1-c1cnco1 | 42.8 | 14.3 | > 100 | – | –
COc1ccc(C/C=C(\C)CCC(=O)O)cc1-c1cnco1 | 20.8 | 8.7 | > 100 | – | –
COc1c(C/C=C(\C)CCC(=O)O)cc(-c2cnco2)c(OC)c1C | > 100 | > 100 | – | – | –
COc1cc(OC)c(-c2cnco2)cc1C/C=C(/C)CCC(=O)O | 97.3 | 30.1 | 71 | – | –
